# Activity calls are given as the source filed them. The calls are words filed in the database; no cut-off is given here.
# How the values were obtained:
# SH-SY5Y [1] = test: Antioxidant activity in human SH-SY5Y cells assessed as decrease of tert-butyl hydroperoxide-induced ROS production at 20 uM after 24 hrs using DCFH-DA by fluorescence assay; format: functional, cell-based
# How it was run: (§1)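 SH-SY5Y grown in DMEM with 10% supplement at 37 °C, 5% CO2, seeded 3 × 10^4 cells/well. After 24 h, compounds were added (2.5 µM; reference antioxidants at 20 µM). Cells were loaded with 5 µM DCFH-DA in PBS for 30 min at 37 °C, washed, then exposed to 0.1 mM t-BuOOH for 30 min. Fluorescence read at ex 485/em 535 nm, expressed as % of untreated control.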
# [2] = Metal chelating activity of the compound assessed as formation of copper complex at 20 uM by UV-vis spectrometry; format: functional
# How it was run: (§2)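 UV spectra recorded for 20 µM compound alone or with 20 µM ZnSO4, CuSO4 or FeSO4.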
# SH-SY5Y [3] = test: Cytotoxicity against human SH-SY5Y cells assessed as cell viability at 2.5 uM; format: cell-based
# How it was run: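 SH-SY5Y cells seeded at 3 × 10^4 per well, 24 h later exposed to 2.5 µM compound (final 0.05% DMSO) or vehicle for 24 h, then assessed for markers of cell death.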
# [4] = Inhibition of amyloid beta (1 to 42) aggregation assessed as decrease of beta-sheet structure formation at 10 uM after 32 hrs by CD spectroscopy assay
# How it was run: (§3)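 Aβ1–42 (20 µM) incubated at 37 °C with or without 10 µM compound in 10 mM sodium phosphate pH 7.4. At 0, 6, 12 and 32 h, far-UV CD spectra recorded at 25 °C from 190 to 260 nm in a 1 mm quartz cell (bandwidth 0.5 nm, scan 10 nm/min).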
# [5] = Inhibition of amyloid beta (1 to 42) aggregation assessed as stabilization of […] structure at 10 uM after 32 hrs by CD spectroscopy assay; how it was run: as §3
# [6] = Metal chelating activity of the compound assessed as formation of iron complex at 20 uM by UV-vis spectrometry; format: functional; how it was run: as §2
# [7] = Inhibition of zinc-induced amyloid beta (1 to 42) aggregation in HEPES buffer at pH 7.4 after 45 mins by thioflavin T fluorescence assay
# How it was run: (§4)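 Aβ1–42 (20 µM) co-incubated with 40 µM Cu2+ or Fe2+ (HEPES pH 6.6) or Zn2+ (HEPES pH 7.4), with 150 µM NaCl, with or without 40 µM compound or clioquinol, at 37 °C for 45 min. Samples diluted into 50 mM glycine–NaOH pH 8.5 with 5 µM ThT; fluorescence read at ex 450/em 485 nm.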
# [8] = Inhibition of self-mediated amyloid beta (1 to 42) aggregation at 50 uM after 48 hrs by thioflavin T fluorescence assay relative to control
# How it was run: (§5)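 Aβ1–42 (final 20 µM) incubated in 10 mM phosphate pH 7.4 at 37 °C for 48 h with or without compound (2, 5, 10, 20, 50 µM). Samples diluted into 50 mM glycine–NaOH pH 8.5 with 5 µM ThT, read at ex 450/em 485 nm. Inhibition % = (1 − IFi/IFc) × 100; mean ± SD from at least two independent measurements.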
# [9] = Metal chelating activity of the compound assessed as formation of zinc complex at 20 uM by UV-vis spectrometry; format: functional; how it was run: as §2
# SH-SY5Y [10] = test: Antioxidant activity in human SH-SY5Y cells assessed as decrease of tert-butyl hydroperoxide-induced ROS production at 2.5 uM after 24 hrs using DCFH-DA by fluorescence assay; format: functional, cell-based; how it was run: as §1
# [11] = Inhibition of amyloid beta (1 to 42) fibril formation assessed as less thin and short fibrils at 20 to 40 uM after 12 hrs by transmission electron microscopic analysis
# How it was run: (§6)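 Aβ1–42 (40 µM) aggregated with or without 20 µM compound and sampled at 0, 12 and 32 h. Samples applied to grids, washed with water, negatively stained for 1 min with 2% uranyl acetate, blotted and examined by transmission EM.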
# [12] = Inhibition of amyloid beta (1 to 42) fibril formation assessed as few short fibrils and many breakage points in fibrils at 20 to 40 uM after 32 hrs by transmission electron microscopic analysis; how it was run: as §6
# [13] = Inhibition of iron-induced amyloid beta (1 to 42) aggregation in HEPES buffer at pH 6.6 after 45 mins by thioflavin T fluorescence assay; how it was run: as §4
# [14] = Antioxidant activity assessed as trolox equivalent of APPH-induced radical scavenging activity at 0.625 to 2.5 uM by ORAC fluorescence assay; format: functional
# How it was run: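 AAPH (40 mM) peroxyl-radical decay of fluorescein (140 nM working solution) in 75 mM potassium phosphate pH 7.4; compounds from DMSO stocks tested at final 2.5, 1.25 and 0.625 µM. Each mixture in four replicates, at least four independent runs. Curves normalized to blank, net AUC computed, values expressed as Trolox equivalents from a Trolox standard curve.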
# [15] = Inhibition of copper-induced amyloid beta (1 to 42) aggregation in HEPES buffer at pH 6.6 after 45 mins by thioflavin T fluorescence assay; how it was run: as §4
# [16] = Metal chelating activity of the compound assessed as formation of copper complex at 20 uM by molar ratio method; format: functional
# How it was run: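 Molar ratio method: compound solutions titrated with increasing CuSO4 or FeSO4; spectra obtained by subtracting CuSO4 and compound at matching concentrations, monitoring the band at 493 nm.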
# [17] = Inhibition of self-mediated amyloid beta (1 to 42) aggregation after 48 hrs by thioflavin T fluorescence assay; how it was run: as §5
Compound,Activity (SH-SY5Y [3]),inhibition [8] [%],Ratio [14],IC50 [17] [µM],further results
Cc1c(C)c2c(c(C)c1O)CCC(C)(C(=O)O)O2 (configuration not stated),,,,,Activity (SH-SY5Y [1]): Active
CN1CCN(c2ccc(/C=C3\CNC/C(=C\c4ccc(N5CCN(C)CC5)cc4)C3=O)cc2)CC1,Non-toxic,90.2,5.8,2.5,Activity [2]: Active; inhibition [4]: Active; inhibition [5]: Active; Activity [6]: Active; inhibition [7]: Active; Activity [9]: inactive; Activity (SH-SY5Y [10]): Active; inhibition [11]: Active; inhibition [12]: Active; inhibition [13]: Active; inhibition [15]: Active; Activity [16]: Active
Oc1c(I)cc(Cl)c2cccnc12,,,,,inhibition [13]: Active; inhibition [15]: Active
O=C1/C(=C/c2ccc(N3CCCCC3)cc2)CNC/C1=C\c1ccc(N2CCCCC2)cc1,Non-toxic,64.5,2.4,17.2,
CN1CCN(c2ccc(/C=C/C(=O)/C=C/c3ccc(N4CCN(C)CC4)cc3)cc2)CC1,Non-toxic,68.6,3.2,21.5,Activity (SH-SY5Y [10]): Active
CN1CCN(c2ccc(/C=C3\CC/C(=C\c4ccc(N5CCN(C)CC5)cc4)C3=O)cc2)CC1,Non-toxic,67.2,1.7,12.6,Activity (SH-SY5Y [10]): Active
COc1cc(/C=C/C(=O)CC(=O)/C=C/c2ccc(O)c(OC)c2)ccc1O [CURCUMIN],,71.3,2.5,12.1,Activity (SH-SY5Y [1]): Active
CN1CCN(c2ccc(/C=C/c3cccc(/C=C/c4ccc(N5CCN(C)CC5)cc4)c3)cc2)CC1,Non-toxic,42.1,1.2,> 50,
CN1CCN(c2ccc(/C=C3\CN(C)C/C(=C\c4ccc(N5CCN(C)CC5)cc4)C3=O)cc2)CC1,Non-toxic,65.1,4.7,17.6,
CN1CCN(c2ccc(/C=C/C(=O)c3cccc(C(=O)/C=C/c4ccc(N5CCN(C)CC5)cc4)c3)cc2)CC1,Non-toxic,52.8,1.3,37.8,
CN1CCN(c2ccc(/C=C/C(=O)CC(=O)/C=C/c3ccc(N4CCN(C)CC4)cc3)cc2)CC1,Non-toxic,77.8,1.9,9.2,
CN1CCN(c2ccc(/C=C/C(=O)c3ccc(C(=O)/C=C/c4ccc(N5CCN(C)CC5)cc4)cc3)cc2)CC1,Non-toxic,35.8,1.1,> 50,
CN1CCN(c2ccc(/C=C/c3cccc(/C=C/c4ccc(N5CCN(C)CC5)cc4)n3)cc2)CC1,Non-toxic,24,1.1,> 50,
CN1CCN(c2ccc(/C=C3\CCC/C(=C\c4ccc(N5CCN(C)CC5)cc4)C3=O)cc2)CC1,Non-toxic,73.1,2.6,6,Activity (SH-SY5Y [10]): Active
CC(=O)N[C@@H](CS)C(=O)O,,,,,Activity (SH-SY5Y [1]): inactive
